Assays:
[1] = DPPH˙ scavenging activity; settings: 30 min, 515 nm; tested 10–100 µg mL^−1
Method in brief: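 Test compound (10–100 µg mL⁻¹) or 80% methanol control was mixed 1:2 (v/v) with DPPH solution, shaken, and kept 30 min at room temperature in the dark. Absorbance was read at 515 nm. Scavenging % = 100 × (1 − A sample/A DPPH blank). Ferulic and syringic acids served as references. Run in triplicate.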

Cell viability [2] = format: cell-based; settings: human, HUVEC cells
Method in brief: (§1)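 Caco-2 and Vero cells were grown in DMEM with 10% FBS, and HUVEC in DMEM-F12 with 10% FBS, at 37 °C and 5% CO₂. Cells were seeded at 5.000 per well 24 h before treatment. Test compound was diluted from a 100 mM DMSO stock into 1% FBS medium at 1, 10, 30, 50, 100 and 150 µM. Controls were 10% DMSO and medium alone. At 24, 48 and 72 h, cells got resazurin (0.5 mg mL⁻¹ solution) for 4 h, read at ex 560/em 590 nm. IC50 was from curve fitting.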

[3] = SO + additive at 200 ppm; for T 5 (5% mass loss) / T 10 (10% mass loss) / T 50 (50% mass loss) / T onset (decomposition temperature: onset temperature): TGA in air
Method in brief: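 Thermogravimetry of sunflower oil with 200 ppm test compound: about 10 mg oil in a Pt crucible was heated from ambient to 700 °C at 5 °C min⁻¹ in air (60 mL min⁻¹), with N₂ purge on the balance. Onset temperature and temperatures at 5, 10 and 50% mass loss came from TG/DTG curves and were compared with unsupplemented oil.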

Cell viability [4] = format: cell-based; settings: African green monkey, Vero cells
Method in brief: as §1

Lipoperoxidation = settings: 220 °C; for Reduction in secondary oxidation (TBARS) in comparison with SOcontrol / TBARS value: SO + additive 200 ppm; for TBARS value: 30 min
Method in brief: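 Sunflower oil with 200 ppm test compound was heated on a hot plate at 25, 100, 180 and 220 °C for 30 min (ramp 2 °C min⁻¹). Oil (0.5 mL) was vortexed with TBA/TCA/HCl and centrifuged 3500 rpm for 5 min. Supernatant was heated 90 °C for 15 min and read at 535 nm against an MDA curve, as nmol MDA per mL oil. Unsupplemented oil was the control. Run in triplicate.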

Cell viability [5] = format: cell-based; settings: human, Caco-2 cells
Method in brief: as §1

[6] = Cytotoxic effect, summary over the three cell lines; format: cell-based; settings: human (Caco-2, HUVEC); African green monkey (Vero), Caco-2, HUVEC and Vero cells
Method in brief: as §1

[7] = Schaal Oven Test, TBARS, sunflower oil; settings: 60 °C, over 12 days
Method in brief: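 Schaal oven test (AOCS Cg5-97): supplemented olive or sunflower oil was held at 60 ± 5 °C in the dark for 12 days, sampled every 3 days. TBARS: oil was mixed with TBA/TCA/HCl and centrifuged. Supernatant was heated 90 °C for 15 min and read at 535 nm against an MDA curve (nmol MDA per mL oil). n = 3, compared with unsupplemented oil.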

SMILES | Antioxidant capacity (DPPH), IC50 [1] | IC50 at 24 h (Cell viability [2]) | IC50 at 48 h (Cell viability [2]) | IC50 at 72 h (Cell viability [2]) | T 5 (5% mass loss) [3] | T 10 (10% mass loss) [3] | T 50 (50% mass loss) [3] | T onset (decomposition temperature: onset temperature) [3] | IC50 at 24 h (Cell viability [4]) | IC50 at 48 h (Cell viability [4]) | IC50 at 72 h (Cell viability [4]) | Reduction in secondary oxidation (TBARS) in comparison with SOcontrol (Lipoperoxidation) | IC50 at 24 h (Cell viability [5]) | IC50 at 48 h (Cell viability [5]) | IC50 at 72 h (Cell viability [5]) | IC50 [6] | also measured
CCCCCOc1ccc(/C=C/C(=O)O)cc1OC [Compound 3c, (E)-3-(3-Methoxy-4-(pentyloxy)phenyl)acrylic acid] | >100 µg/mL | > 100 µM | > 100 µM | > 100 µM | 370 °C | 386 °C | 424 °C | 343 °C | > 100 µM | > 100 µM | > 100 µM | 6 times | > 100 µM | > 100 µM | > 100 µM |  | TBARS value (Lipoperoxidation): 7.68 nmol/mL; TBARS value (level of SO oxidation) (Lipoperoxidation; SO + additive): 7.68 nmol/L
CCCCCCCCOc1ccc(/C=C/C(=O)O)cc1OC [Compound 3e, (E)-3-(3-Methoxy-4-(octyloxy)phenyl)acrylic acid] | >100 µg/mL | 90 ± 1.03 µM | 53.1 ± 1.02 µM | 54.4 ± 1.05 µM |  |  |  |  | > 100 µM | > 100 µM | > 100 µM |  | > 100 µM | > 100 µM | 96.2 ± 1.1 µM | < 100 µM | 
CCOc1ccc(/C=C/C(=O)O)cc1OC [Compound 3a, (E)-3-(4-Ethoxy-3-methoxyphenyl)acrylic acid] | 56.50 ± 2.38 µg/mL | > 100 µM | > 100 µM | > 100 µM |  |  |  |  | > 100 µM | > 100 µM | > 100 µM |  | > 100 µM | > 100 µM | > 100 µM |  | 
CCCOc1ccc(/C=C/C(=O)O)cc1OC [Compound 3b, (E)-3-(3-Methoxy-4-propoxyphenyl)acrylic acid] | 90.43 ± 1.63 µg/mL | > 100 µM | > 100 µM | > 100 µM | 376 °C | 390 °C | 423 °C | 344 °C | > 100 µM | > 100 µM | > 100 µM | 5 times | > 100 µM | > 100 µM | > 100 µM |  | Difference of degradation temperature in comparison to SO at 5% mass loss [3]: 35 °C; Difference of degradation temperature in comparison to SO at 10% mass loss [3]: 25 °C; Difference of degradation temperature in comparison to SO at 50% mass loss [3]: 4 °C; TBARS value (Lipoperoxidation): 8.88 nmol/mL
CCCCCCOc1ccc(/C=C/C(=O)O)cc1OC [Compound 3d, (E)-3-(4-(Hexyloxy)-3-methoxyphenyl)acrylic acid] | >100 µg/mL | > 100 µM | > 100 µM | > 100 µM |  |  |  |  | > 100 µM | > 100 µM | > 100 µM |  | > 100 µM | > 100 µM | > 100 µM |  | 
CCCCCCCCCCOc1ccc(/C=C/C(=O)O)cc1OC [Compound 3f, (E)-3-(4-(Decyloxy)-3-methoxyphenyl)acrylic acid] | >100 µg/mL | 55.6 ± 1.05 µM | 26.4 ± 1.06 µM | 25.4 ± 1.08 µM |  |  |  |  | > 100 µM | > 100 µM | > 100 µM |  | > 100 µM | 88.7 ± 1.08 µM | 76.8 ± 1.08 µM | < 100 µM | 

The next lines start with results.

Antioxidant capacity (DPPH), IC50 [1] | SMILES | IC50 at 24 h (Cell viability [2]) | IC50 at 48 h (Cell viability [2]) | IC50 at 72 h (Cell viability [2]) | T 5 (5% mass loss) [3] | T 10 (10% mass loss) [3] | T 50 (50% mass loss) [3] | T onset (decomposition temperature: onset temperature) [3] | IC50 at 24 h (Cell viability [4]) | IC50 at 48 h (Cell viability [4]) | IC50 at 72 h (Cell viability [4]) | Reduction in secondary oxidation (TBARS) in comparison with SOcontrol (Lipoperoxidation) | IC50 at 24 h (Cell viability [5]) | IC50 at 48 h (Cell viability [5]) | IC50 at 72 h (Cell viability [5]) | IC50 [6] | also measured
4.53 ± 0.19 µg/mL | COc1cc(C(=O)O)cc(OC)c1O [Compound 4, syringic acid, reference compound] |  |  |  |  |  |  |  |  |  |  |  |  |  |  |  | 
>100 µg/mL | CCCCCCOc1c(OC)cc(C(=O)O)cc1OC [Compound 5d, 4-(Hexyloxy)-3,5-dimethoxybenzoic acid] | > 100 µM | > 100 µM | > 100 µM |  |  |  |  | > 100 µM | > 100 µM | > 100 µM |  | > 100 µM | > 100 µM | > 100 µM |  | 
>100 µg/mL | CCCCCCCCOc1c(OC)cc(C(=O)O)cc1OC [Compound 5e, 3,5-Dimethoxy-4-(octyloxy)benzoic acid] | > 100 µM | 55.9 ± 1.06 µM | 53.3 ± 1.05 µM |  |  |  |  | > 100 µM | > 100 µM | > 100 µM |  | > 100 µM | > 100 µM | > 100 µM | < 100 µM | 
11.47 ± 0.58 µg/mL | CCCOc1c(OC)cc(C(=O)O)cc1OC [Compound 5b, 3,5-Dimethoxy-4-propoxybenzoic acid] | > 100 µM | > 100 µM | > 100 µM | 364 °C | 382 °C | 420 °C | 305 °C | > 100 µM | > 100 µM | > 100 µM | 5 times | > 100 µM | > 100 µM | > 100 µM |  | Increase of onset temperature of mass loss (Tonset) in comparison with SO [3]: 24 °C
9.20 ± 0.91 µg/mL | CCOc1c(OC)cc(C(=O)O)cc1OC [Compound 5a, 4-Ethoxy-3,5-dimethoxybenzoic acid] | > 100 µM | > 100 µM | > 100 µM |  |  |  |  | > 100 µM | > 100 µM | > 100 µM |  | > 100 µM | > 100 µM | > 100 µM |  | 
34.98 ± 2.23 µg/mL | CCCCCOc1c(OC)cc(C(=O)O)cc1OC [Compound 5c, 3,5-Dimethoxy-4-(pentyloxy)benzoic acid] | > 100 µM | > 100 µM | > 100 µM | 368 °C | 388 °C | 426 °C | 318 °C | > 100 µM | > 100 µM | > 100 µM | 5 times | > 100 µM | > 100 µM | > 100 µM |  | TBARS values compared with control [7]: decreased the TBARS values; Increase of onset temperature of mass loss (Tonset) in comparison with SO [3]: 37 °C
>100 µg/mL | CCCCCCCCCCOc1c(OC)cc(C(=O)O)cc1OC [Compound 5f, 4-(Decyloxy)-3,5-dimethoxybenzoic acid] | 47.2 ± 1.04 µM | 35.4 ± 1.04 µM | 29.3 ± 1.09 µM |  |  |  |  | > 100 µM | > 100 µM | > 100 µM |  | > 100 µM | 70 ± 1.06 µM | 62.8 ± 1.07 µM | < 100 µM | 

— publication PMC11250141 (RSC Advances, 2024)
